# Screens deposited in PubChem by Broad Institute.
# Sampled rows, rich in hits. Any-hit rate of the full collection: about 4.4%.
# HSF-1 act: increases HSF-1 driven luciferase reporter signal. NIH3T3-HGL HSF-1 luciferase reporter, MG132, 8 h; 100% = twice DMSO control signal. activation, % at 9 µM. actives 1.7% (n = 300,000). AID 504408;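 active = mean replicate activation of at least 50% with a set share of replicates each reaching 50%; inconclusive = only one of those two conditions met; inactive = mean below 50% and too few replicates reaching it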;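 note: 0% = median of the neutral control wells and 100% = twice that signal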
# T cruzi inh: blocks replication of Trypanosoma cruzi | actives 1.4% (n = 300,000) | T. cruzi beta-gal in NIH3T3, luminescence, 90 h | inhibition, % (no concentration beside the values);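 active = mean inhibition across valid replicates above about 55%, limit read from the data; inconclusive = mean below that limit but half or more replicates reach it; inactive = mean below it, under half of replicates reach it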;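 note: signal also drops with host cell toxicity which is not excluded here; 0% = plate median of DMSO wells and 100% = zero luminescence signal; higher percent means less beta-gal luminescence so fewer parasites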
#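 Material: NIH/3T3 host cells with β-galactosidase reporter T. cruzi; Input: 5,000 host fibroblasts per well; Medium: DMEM, 2% fetal bovine serum; Compound: 50 nL DMSO compound solution per well; Schedule: 3 h host attachment, then at least 90 h co-culture; Detection: luminescent β-galactosidase signal after 60 min lysis.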
# HIF act: HIF pathway transcriptional activation; U2OS HRE-luciferase reporter, luminescence; normalized: DMSO 0%, desferrioxamine 100%; activation, % at 7.5 µM (by protocol); actives 0.32% (n = 300,000);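 active = mean activation of at least 10% of the iron chelator positive control signal, with at least half of replicates also reaching 10%; inconclusive = mean and replicate majority disagree about reaching 10%; inactive = mean and most replicates under 10%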
# Calb FLC: C. albicans growth modulation with fluconazole; C. albicans CaCi-2 + fluconazole, Alamar Blue growth, 48 h; growth inhibition, % (test concentration not listed); actives 0.57% (n = 300,000); AID 1979;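 active = growth inhibition above about 58% in most replicates, limit read from the data, passing the limit was not always enough; inconclusive = exactly half the replicates above a set limit; inactive = most replicates below a set limit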;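 note: all wells also contain fluconazole at 8 µg/ml as a sub-toxic cotreatment; 0% = median of DMSO wells and 100% = median of geldanamycin control wells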
# HSF1 inh: HSF1 inhibition; NIH3T3-HGL HSE-luciferase, MG132-induced, luminescence 8 h; hits give low values; activity change, negative = inhibition, % at 7.5 µM (by protocol); actives 0.77% (n = 300,000); AID 2098;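 active = more than half of replicate wells show activity change below -50%, luminescence cut by over half; inconclusive = some wells, but at most half, below -50%; inactive = no replicate well below -50%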;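 note: luciferase reports HSF-1 transcriptional activity via heat shock element; 0% = median of DMSO wells and -100% = zero luminescence signal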
# Starred values were filed as active, the others as inactive; ? = inconclusive; nt = not tested or not shown.
SMILES,HSF-1 act,T cruzi inh,HIF act,Calb FLC,HSF1 inh
Cc1ccc(C(=O)O/N=C(\N)c2ccccc2)c(Cl)c1,-83,-16,-4,-1,-81*
O=C(COc1ccc(Cl)cc1Cl)N1CCCN(C(=O)COc2ccc(Cl)cc2Cl)CC1,24,60*,0,93*,8
c1ccc(CCn2c(SCc3ccccc3)nnc2-c2ccncc2)cc1,8,32,-2,3,-2
CCOC(=O)c1ccc(-n2cncn2)nc1,4,2,0,9,2
COc1ccc2cc(C(=O)C3CCCN(Cc4cnc(N5CCOCC5)s4)C3)ccc2c1 (stereo not drawn),13,41,-1,-11,-1
Cc1cc(Cn2ccnc2)c(C)c([N+](=O)[O-])c1Cn1ccnc1,-10,60*,-1,-1,0
Cc1cc(C(=O)CCl)c(C)n1Cc1ccco1,9,80*,2,2,0
CNC(=O)NC(=O)C(C)OC(=O)c1c2c(nc3ccccc13)/C(=C/c1cccs1)CC2 (stereo not drawn),60*,2,3,5,21
CCCCNC1C(CC)C(CCC)C(C#N)(C#N)C1(C#N)C#N (stereo not drawn),118*,-7,1,-4,84
CC1CC(C)CN(C(=O)c2cc(S(=O)(=O)N3CCCCC3)ccc2Cl)C1 (stereo not drawn),8,6,0,-9,2
Cc1ccc(S(=O)(=O)CCC(=O)OCC(=O)N2c3ccccc3CC2C)cc1 (stereo not drawn),-1,-1,0,3,0
COc1ccc(CN(C)Cc2c(O)ccc3cc(Br)ccc23)cc1OC,114*,3,3,23,87
COc1ccc(-n2c(-c3ccc(Cl)cc3)c[n+]3c2CCc2ccccc2-3)cc1,-9,74*,1,108*,4
Cc1csc(NC(=O)c2nc3nc(C)cc(C)n3n2)n1,61*,-10,-42,42,18
O=C(N/N=C/C=C/c1ccccc1)NC1CCCCC1,16,7,1,-2,4
CN(C)CCCN(C(=O)c1ccc(N2C(=O)CCC2=O)cc1)c1nc2c(F)cccc2s1,32,57*,0,4,3
CC(CCc1ccccc1)NC(=O)COC(=O)c1ccc([N+](=O)[O-])cc1 (stereo not drawn),-7,-3,0,-10,-1
COC(=O)N/N=C/c1sc(N2CCCCC2)nc1-c1cccs1,-1,19,0,22,10
COc1ccc(-c2csc(NC(=S)NC(=O)c3ccco3)n2)cc1,52*,0,0,6,29
COc1ccccc1N1CCN(/N=C/C=C\c2ccco2)CC1,80*,19,2,-21,55
CCOc1ccc(-n2c(SCc3nc(-c4ccc(C)cc4)no3)nnc2-c2ccncc2)cc1,-22,58*,-1,15,-8
C=C(C)c1sc(-c2ccccc2)nc1C,-17,3,0,-1,-2
Cc1ccc(N(CC(=O)NCc2ccco2)C(=O)CNS(=O)(=O)c2ccccc2)c(C)c1,42,4,0,3,13
Cn1c2ccccc2c2cc([N+](=O)[O-])ccc21,17,12,0,18,-6
CN=c1scc(-c2ccccc2F)n1/N=C/c1ccc[nH]1,-90,44,-4,3,-87*
SMILES,HSF-1 act,T cruzi inh,HIF act,Calb FLC,HSF1 inh
Cc1onc(-c2ccc(Cl)cc2)c1-c1ccnc(SCC(=O)Nc2cc(Cl)cc(Cl)c2)n1,8,59*,0,2,3
CCOC(=O)C(NC(C)=O)(N1CCOCC1)C(F)(F)F (stereo not drawn),-10,4,49*,-4,-13
C=CCn1cc(/C=N/NC(=O)COc2cccc3cccnc23)c2ccccc21,-10,3,0,24,2
O=C(Nc1ccncc1)Nc1cccc(Cl)c1,5,43,1,1,6
O=C(C[n+]1cc(-c2ccc(Cl)cc2)n2c1CCCCC2)c1ccccc1,22,21,0,37,9
C/C(=N\Nc1cccc2cccnc12)c1ccc(N)cc1,28,-23,1,42,13
N#C/C(=C\c1ccncc1)c1nc2ccccc2c(=O)[nH]1,6,7,0,20,-9
O=C(N/N=C/c1ccc([N+](=O)[O-])cc1)c1ccccc1OCc1ccccc1,?,15,0,-5,11
O=C(O)c1ccc(C(=O)C(=O)c2ccccc2)cc1,-15,-1,-1,-1,2
Oc1c(N=Nc2ccccn2)ccc2ccccc12,265*,73*,34*,-3,184
COc1ccccc1/C=C/C(=O)NCC(=O)N/N=C/c1cc(Br)ccc1OC,59*,28,0,-5,22
O=c1c2ccccc2nc2ccc(NCc3cccs3)nn12,40,9,3,-3,16
COc1ccc(OC)c(-c2cc(C(=O)Nc3cccc(Cl)c3)no2)c1,-7,55*,1,-5,0
O=C(CSc1nnc2ccccn12)Nc1ccc2c(c1)OCO2,38,22,2,17,7
COC(=O)CN1C(=O)Nc2ccc(C)cc2C1c1ccccc1 (stereo not drawn),-73,-7,-1,-18,-70*
CCCCCCOc1ccc(/C(C)=N/NC2=NCCN2)cc1[N+](=O)[O-],?,66*,1,?,17
COc1ccc(/C=C/C(=O)Nc2ccccc2C(=O)O)cc1OC,-59,4,-3,nt,-56*
COc1ccc(OC)c(NC(=O)CCC(=O)Oc2ccc(C)cc2)c1,7,-11,0,3,-5
Cc1cccc2sc(NC(=O)C3c4ccccc4Oc4ccccc43)nc12,30,23,0,-1,6
Cc1ccc(Cn2c(O)c(N=NC(=S)Nc3ccccc3F)c3cc(S(=O)(=O)N4CCOCC4)ccc32)cc1,nt,-15,0,42,nt
Cc1cc(Nc2cccc([N+](=O)[O-])c2)n2c(nc3ccccc32)c1C#N,41,76*,-9,12,26
COc1cc(C(=O)NCCSc2ccc(Cl)cc2)cc(OC)c1OC,7,-2,0,2,18
Cc1c(N=C2SCC(=O)N2/N=C/c2ccccc2Cl)c(=O)n(-c2ccccc2)n1C,9,14,-47,0,5
Cc1ccc(-n2cc(-c3ccc([N+](=O)[O-])cc3)[nH]c2=S)c(C)c1,?,-41,1,?,28
CN(C)c1ccc(C(=O)/C=C/c2ccccc2)cc1,74*,-11,2,-45,48
Cc1cccc(NC(=S)NNC(=O)c2cc3c(s2)CCC(C)C3)c1C (stereo not drawn),23,17,0,110*,13
CC(C)NCc1nnc(-c2ccccc2Cl)o1,-1,-15,1,15,3
Cc1cc2oc(=O)cc(CNc3ccccc3F)c2cc1O,-16,59*,-1,0,-11
